The values that follow come from ChEMBL document CHEMBL1275259, “In vitro antituberculosis activities of ACH-702, a novel isothiazoloquinolone, against quinolone-susceptible and quinolone-resistant isolates” (Antimicrob Agents Chemother, 2010).

≈ marks a conversion by molar mass, not a printed value. Where only a bound is given, the exact number is not on record here.

Test [1] concerns the target DNA gyrase subunit A (Mycobacterium tuberculosis, UniProt P9WG47, A90V). Nature of the test: Inhibition of DNA supercoiling activitysof Mycobacterium tuberculosis DNA gyrase subunit A A90V mutant.
Test [2] deals with Mycobacterium tuberculosis. Description: Antimicrobial activity against multidrug-resistant Mycobacterium tuberculosis isolate 9. In kind it is functional. Summed up:
(§1)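 Broth microdilution MIC in modified 7H10 broth (pH 6.6). Drugs dissolved in DMSO at 1 mg/ml, then serially diluted. Isolates grown 5 to 10 days at 37°C on a rotary shaker, diluted to 100 Klett units and frozen. Final inoculum about 6 × 10^4 CFU/ml (range 1.2 × 10^4 to 2.6 × 10^5). Duplicate wells, sealed, read after about 21 days at 37°C in ambient air.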

In test [3] the target is DNA gyrase subunit A (Mycobacterium tuberculosis, UniProt P9WG47, D94G). Nature of the test: Inhibition of DNA supercoiling activity of Mycobacterium tuberculosis DNA gyrase subunit A D94G mutant.
In test [4] the test system is Mycobacterium tuberculosis. Description: Antimicrobial activity against quinolone-resistant Mycobacterium tuberculosis isolate 12. It counts as functional. The method in brief: as §1
The test system of test [5] is Mycobacterium tuberculosis. Nature of the test: Antimicrobial activity against quinolone-resistant Mycobacterium tuberculosis isolate 10. It counts as functional. Summed up: as §1
Test [6] concerns Mycobacterium tuberculosis. Nature of the test: Antimicrobial activity against multidrug-resistant Mycobacterium tuberculosis isolate 19. It counts as functional. The method in brief: as §1
Test [7] relates to Mycobacterium tuberculosis. Description: Antimicrobial activity against multidrug drug-resistant Mycobacterium tuberculosis isolate 20. In kind it is functional. The method in brief:
as §1

Test [8] has as its system Mycobacterium tuberculosis. Description: Antimicrobial activity against extensively drug-resistant Mycobacterium tuberculosis isolate 16. In kind it is functional. Summed up:
as §1

Test [9] deals with Mycobacterium tuberculosis. Nature of the test: Antimicrobial activity against streptomycin-resistant Mycobacterium tuberculosis isolate 8. It counts as functional. Summed up:
as §1

The subject of test [10] is Mycobacterium tuberculosis. Description: Antimicrobial activity against isoniazid-resistant Mycobacterium tuberculosis isolate 15. It counts as functional. Summed up:
as §1

Test [11] deals with Mycobacterium tuberculosis. Nature of the test: Antimicrobial activity against extensively drug-resistant Mycobacterium tuberculosis isolate 17. In kind it is functional. Summed up:
as §1

In test [12] the test system is Mycobacterium tuberculosis. Nature of the test: Antimicrobial activity against extensively drug-resistant Mycobacterium tuberculosis isolate 18. It counts as functional. The method in brief: as §1
The subject of test [13] is Mycobacterium tuberculosis. Nature of the test: Antimicrobial activity against quinolone-resistant Mycobacterium tuberculosis isolate 11. In kind it is functional. Summed up:
as §1

The IC50 is the point on the concentration scale where inhibition reaches its midpoint. A word on the MIC: it is the lowest concentration that inhibits growth of the organism. Consider `COc1c(N2CC[C@@H](C(C)(C)N)C2)c(F)cc2c(=O)c3c(=O)[nH]sc3n(C3CC3)c12`, for which the IC50 against DNA gyrase subunit A [1] worked out at 4.6 µM; at DNA gyrase subunit A [3], 7.9 µM. Besides, the MIC is 0.06 µg/mL (≈ 0.139 µM) in test [2]; 1 µg/mL (≈ 2.31 µM) in [4]; 0.125 µg/mL (≈ 0.289 µM) in [5]; 0.03 µg/mL (≈ 0.0694 µM) in test [6]; 0.03 µg/mL (≈ 0.0694 µM) in test [7]; 0.5 µg/mL (≈ 1.16 µM) in test [8]. The MIC in [9] came to 0.25 µg/mL (≈ 0.578 µM); in test [10], 0.06 µg/mL (≈ 0.139 µM); in test [11], 1 µg/mL (≈ 2.31 µM); in [12], 0.125 µg/mL (≈ 0.289 µM); in test [13] it was 0.25 µg/mL (≈ 0.578 µM).

As for `COc1c(N2CCNC(C)C2)c(F)cc2c(=O)c(C(=O)O)cn(C3CC3)c12` (stereo unspecified) [GATIFLOXACIN], the IC50 on DNA gyrase subunit A [1] was 28 µM; against DNA gyrase subunit A [3] it was 44 µM.

With `NNC(=O)c1ccncc1` [ISONIAZID], the MIC in [2] turned out to be 4 µg/mL (≈ 29.2 µM); in test [4], 0.03 µg/mL (≈ 0.219 µM); in [5] it was 0.03 µg/mL (≈ 0.219 µM); in test [6], 2 µg/mL (≈ 14.6 µM); in test [7], 2 µg/mL (≈ 14.6 µM); in test [8], 1 µg/mL (≈ 7.29 µM). The MIC in test [9] was 0.125 µg/mL (≈ 0.911 µM); in test [10], > 8 µg/mL; in test [11], 1 µg/mL (≈ 7.29 µM); in [12], 2 µg/mL (≈ 14.6 µM); in test [13] it was 0.03 µg/mL (≈ 0.219 µM).

Turning to `C[C@H]1COc2c(N3CCN(C)CC3)c(F)cc3c(=O)c(C(=O)O)cn1c23` [LEVOFLOXACIN], the IC50 against DNA gyrase subunit A [1] and at DNA gyrase subunit A [3] was > 300 µM in each case.

`COc1c(N2C[C@@H]3CCCN[C@@H]3C2)c(F)cc2c(=O)c(C(=O)O)cn(C3CC3)c12` [MOXIFLOXACIN]: the MIC in test [2] is 0.06 µg/mL (≈ 0.149 µM); in [4], 8 µg/mL (≈ 19.9 µM); in [5], > 8 µg/mL; in test [6], 0.03 µg/mL (≈ 0.0747 µM); in test [7], 0.03 µg/mL (≈ 0.0747 µM); in test [8] it was 1 µg/mL (≈ 2.49 µM). Further, the MIC amounted to 0.06 µg/mL (≈ 0.149 µM) in test [9]; 0.06 µg/mL (≈ 0.149 µM) in [10]; 2 µg/mL (≈ 4.98 µM) in test [11]; 1 µg/mL (≈ 2.49 µM) in test [12]; 4 µg/mL (≈ 9.96 µM) in test [13].

As to `CO[C@H]1/C=C/O[C@@]2(C)Oc3c(C)c(O)c4c(O)c(c(/C=N/N5CCN(C)CC5)c(O)c4c3C2=O)NC(=O)/C(C)=C\C=C\[C@H](C)[C@H](O)[C@@H](C)[C@@H](O)[C@@H](C)[C@H](OC(C)=O)[C@@H]1C` [RIFAMPIN], the MIC in test [2] worked out at 64 µg/mL (≈ 77.8 µM); in [4], 0.004 µg/mL (≈ 0.00486 µM); in test [5] it was 0.004 µg/mL (≈ 0.00486 µM); in [6], 64 µg/mL (≈ 77.8 µM); in test [7] it was 16 µg/mL (≈ 19.4 µM); in test [8], 8 µg/mL (≈ 9.72 µM). Besides, the MIC turned out to be 0.008 µg/mL (≈ 0.00972 µM) in test [9]; 0.002 µg/mL (≈ 0.00243 µM) in test [10]; 8 µg/mL (≈ 9.72 µM) in [11]; 8 µg/mL (≈ 9.72 µM) in [12]; 0.03 µg/mL (≈ 0.0365 µM) in test [13].

As for `CN[C@@H]1[C@H](O[C@H]2[C@H](O[C@H]3[C@H](O)[C@@H](O)[C@H](N=C(N)N)[C@@H](O)[C@@H]3N=C(N)N)O[C@@H](C)[C@]2(O)C=O)O[C@@H](CO)[C@H](O)[C@H]1O` [STREPTOMYCIN], inhibition of growth in [2] (MIC) required 32 µg/mL (≈ 55 µM).
